Assay results taken from ChEMBL document CHEMBL1158474, “Focus on the controversial activation of human iNKT cells by 4-deoxy analogue of KRN7000” (J Med Chem, 2009).
The source made the active and inactive calls.

Columns and labels:
Mus musculus [1] = assay: Regulation of immune response in C57BL/6J mouse assessed as induction of NKT cell cytokine response-related IFN-gamma secretion at 100 ug/kg, ip after 18 hrs by ELISA; assay type: functional, organism-based
Method in brief: (§1)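 Mice were given glycolipid ip at 10, 50, 100 or 1000 μg/kg. Cytokine release kinetics (TNF-α, IL-4, IFN-γ) were followed over time after injection, with sampling that included 4 h and 18 h. Groups were compared statistically (P < 0.05 threshold).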

iNKT [2] = assay: Effect on immune response in human iNKT cells stimulated by antigen-presenting CD1d-transfected human HeLa cells assessed as induction of TNFalpha release by MTT assay; assay type: functional, cell-based
Method in brief: (§2)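 A human Vα24 iNKT cell line was stimulated for 6 h by CD1d-transfected HeLa cells loaded overnight with increasing glycolipid concentrations. Before loading, the glycolipid was solubilized in DMSO for a couple of hours at 37 °C. Supernatant TNF-α was measured by a cellular assay, and IFN-γ and IL-4 by ELISA. Triplicates were run, and one representative of three experiments is shown. EC50 values were given as mean ± SD.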

iNKT [3] = assay: Effect on immune response in human iNKT cells stimulated by antigen-presenting CD1d-transfected human HeLa cells assessed as induction of IFN-gamma release by ELISA; assay type: functional, cell-based; method in brief: as §2
iNKT [4] = assay: Effect on immune response in human iNKT cells stimulated by antigen-presenting CD1d-transfected human HeLa cells assessed as induction of IL4 release by ELISA; assay type: functional, cell-based; method in brief: as §2
Mus musculus [5] = assay: Regulation of immune response in C57BL/6J mouse assessed as induction of NKT cell cytokine response-related IFN-gamma secretion at 10 to 1000 ug/kg, ip after 2 hrs by ELISA; assay type: functional, organism-based
Mus musculus [6] = assay: Regulation of immune response in C57BL/6J mouse assessed as induction of NKT cell cytokine response-related IFN-gamma secretion at 10 to 1000 ug/kg, ip after 14 hrs by ELISA; assay type: functional, organism-based
Mus musculus [7] = assay: Regulation of immune response in C57BL/6J mouse assessed as induction of NKT cell cytokine response-related IL2 secretion at 10 to 1000 ug/kg, ip after 2 hrs by ELISA; assay type: functional, organism-based
Mus musculus [8] = assay: Regulation of immune response in C57BL/6J mouse assessed as induction of NKT cell cytokine response-related IL2 secretion at 10 to 1000 ug/kg, ip after 14 hrs by ELISA; assay type: functional, organism-based
Mus musculus [9] = assay: Regulation of immune response in C57BL/6J mouse assessed as induction of NKT cell cytokine response-related TNFalpha secretion at 100 ug/kg, ip after 4 hrs by ELISA; assay type: functional, organism-based; method in brief: as §1
Mus musculus [10] = assay: Regulation of immune response in C57BL/6J mouse assessed as induction of NKT cell cytokine response-related IL4 secretion at 100 ug/kg, ip after 4 hrs by ELISA; assay type: functional, organism-based; method in brief: as §1

CCCCCCCCCCCCCCCCCCCCCCCCCC(=O)N[C@@H](CO[C@H]1O[C@H](CO)[C@H](O)[C@H](O)[C@H]1O)C(O)[C@H](O)CCCCCCCCCCCCCC (single isomer, unassigned) [RGI-7000]
5 nM: EC50 (iNKT [2])
active: Activity (Mus musculus [1]) | Activity (iNKT [3]) | Activity (iNKT [4]) | Activity (Mus musculus [5]) | Activity (Mus musculus [6]) | Activity (Mus musculus [7]) | Activity (Mus musculus [8]) | Activity (Mus musculus [9]) | Activity (Mus musculus [10])
